Experimental data reported in ChEMBL document CHEMBL2406979, “Antitumor activity of 2-hydroxycinnamaldehyde for human colon cancer cells through suppression of β-catenin signaling” (J Nat Prod, 2013).
Calls of active or inactive are those of the source. The rule behind the calls is not given here.

Columns and labels:
Mus musculus [1] = test: In vivo inhibition of Wnt/beta-catenin signaling pathway in human HCT116 cells xenografted in BALB/c-nu mouse assessed as downregulation of MMP7 mRNA expression at 10 to 20 mg/kg, ip administered 3 times per week measured after 4 weeks by real-time PCR analysis; assay type: functional, organism-based; settings: HCT-116
Outline: (§1)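 Frozen tumors from ip-dosed HCT116 xenograft mice were extracted with TRI reagent and reverse-transcribed. SYBR Green real-time PCR run 40 cycles of 95/56/72 °C. Expression by 2^−ΔΔCT normalized to β-actin, relative to vehicle-treated controls; quadruplicate.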

HCT-116 [2] = test: Inhibition of Wnt/beta-catenin signaling pathway in human HCT116 cells assessed as downregulation of CCND1 protein expression at 5 to 10 uM after 24 to 48 hrs by Western blot analysis; assay type: cell-based
Outline: (§2)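 HCT116 cells treated 24 or 48 h. Lysed in RIPA buffer; equal protein run on 8−13% SDS-PAGE, blotted to PVDF, probed for β-catenin, c-myc and cyclin D1, detected by ECL. β-Actin served as internal standard; four determinations.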

HCT-116 [3] = test: Cytotoxicity against human HCT116 cells assessed as growth inhibition at 5 to 20 uM by SRB assay; assay type: functional, cell-based; settings: TDE = time-dependent effect
Outline: (§3)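 HCT116 cells seeded at 6 × 10^3/well and grown 24 h. Day-zero plates fixed; others exposed 24, 48 or 72 h. Fixed with 10% TCA, stained with 0.4% SRB in 1% acetic acid, dye taken up in 10 mM Tris pH 10.0, read at 515 nm. Proliferation % = (compound − day zero)/(control − day zero) × 100. IC50 by nonlinear regression; four determinations.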

Mus musculus [4] = test: In vivo inhibition of Wnt/beta-catenin signaling pathway in human HCT116 cells xenografted in BALB/c-nu mouse assessed as downregulation of CMYC mRNA expression at 10 to 20 mg/kg, ip administered 3 times per week measured after 4 weeks by real-time PCR analysis; assay type: functional, organism-based; settings: HCT-116; outline: as §1
HCT-116 [5] = test: Inhibition of Wnt/beta-catenin signaling pathway in human HCT116 cells assessed as downregulation of CMYC mRNA expression at 5 to 10 uM after 12 hrs by real-time PCR analysis; assay type: cell-based
Outline: (§4)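 HCT116 cells treated 12 h. Total RNA by TRI reagent, reverse-transcribed, SYBR Green real-time PCR: 40 cycles of 95 °C 20 s, 56 °C 20 s, 72 °C 30 s. Fold change by 2^−ΔΔCT normalized to β-actin, relative to untreated control; quadruplicate.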

HCT-116 [6] = test: Inhibition of Beta-catenin/TCF complex binding to DNA in human HCT116 cells at 5 to 10 uM after 30 mins by electrophoretic mobility shift assay; assay type: cell-based
Outline: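 HCT116 cells (1 × 10^6) treated 30 min. Nuclear extract made by NP-40 hypotonic lysis, then 420 mM NaCl hypertonic extraction; protein by Bradford. Binding: 8 μg nuclear protein with 1.5 pmol biotin-labeled TCF binding probe, 15 °C for 30 min, read by EMSA against vehicle-treated cells.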

HCT-116 [7] = test: Cytotoxicity against human HCT116 cells assessed as growth inhibition after 24 to 72 hrs by SRB assay; assay type: functional, cell-based; outline: as §3
HEK293 [8] = test: Inhibition of Wnt/beta-catenin (unknown origin) signaling pathway expressed in HEK293 cells assessed as inhibition of TCF4 transcriptional activity at 5 to 40 uM after 24 hrs by FOPflash reporter gene assay; assay type: cell-based; settings: Homo sapiens
Outline: (§5)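 HEK293 cells seeded at 1.5 × 10^4/well. After 24 h, lipofected with 0.1 μg TOPflash or FOPflash, 0.005 μg Renilla, 0.02 μg β-catenin and 0.004 μg TCF4 vectors. Treated 24 h after transfection for 24 h. Dual luciferase read-out, firefly normalized to Renilla, relative to vehicle; triplicate.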

Mus musculus [9] = test: Toxicity in BALB/c-nu mouse xenografted with human HCT116 cells assessed as change in body weight at 10 to 20 mg/kg, ip administered 3 times per week measured for 4 weeks; assay type: organism-based, HCT-116; design: dose 10-20 mg/kg, route intraperitoneal; settings: in vivo, 672 h
Outline: (§6)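 Same HCT116 flank xenograft in female BALB/c-nu mice, five per group, dosed ip in 0.5% Tween 80/saline with vehicle controls. Toxicity was judged from lethality and body weight loss, with body weights tracked through the study.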

HCT-116 [10] = test: Inhibition of Wnt/beta-catenin signaling pathway in human HCT116 cells assessed as downregulation of PLAU mRNA expression at 5 to 10 uM after 12 hrs by real-time PCR analysis; assay type: cell-based; outline: as §4
HCT-116 [11] = test: Cytotoxicity against human HCT116 cells assessed as growth inhibition after 48 hrs by SRB assay; assay type: functional, cell-based; settings: HCT-116, 48 h; outline: as §3
Mus musculus [12] = test: In vivo inhibition of Wnt/beta-catenin signaling pathway in human HCT116 cells xenografted in BALB/c-nu mouse assessed as downregulation of CMYC protein expression at 10 to 20 mg/kg, ip administered 3 times per week measured after 4 weeks by Western blot analysis; assay type: functional, organism-based; settings: HCT-116
Outline: (§7)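 Part of each frozen xenograft tumor was thawed on ice and hand-homogenized in Complete Lysis Buffer. Protein was quantified and aliquots stored at −80 °C. Western blot: SDS-PAGE, PVDF transfer, ECL detection, compared with vehicle-treated tumors.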

HCT-116 [13] = test: Cytotoxicity against human HCT116 cells assessed as growth inhibition after 24 hrs by SRB assay; assay type: functional, cell-based; settings: HCT-116, 24 h; outline: as §3
Mus musculus [14] = test: In vivo inhibition of Wnt/beta-catenin signaling pathway in human HCT116 cells xenografted in BALB/c-nu mouse assessed as downregulation of survivin protein expression at 10 to 20 mg/kg, ip administered 3 times per week measured after 4 weeks by Western blot analysis; assay type: functional, organism-based; settings: HCT-116; outline: as §7
Mus musculus [15] = test: In vivo inhibition of Wnt/beta-catenin signaling pathway in human HCT116 cells xenografted in BALB/c-nu mouse assessed as downregulation of NKD1 mRNA expression at 10 to 20 mg/kg, ip administered 3 times per week measured after 4 weeks by real-time PCR analysis; assay type: functional, organism-based; settings: HCT-116; outline: as §1
HCT-116 [16] = test: Inhibition of Wnt/beta-catenin signaling pathway in human HCT116 cells assessed as downregulation of DKK1 mRNA expression at 5 to 10 uM after 12 hrs by real-time PCR analysis; assay type: cell-based; outline: as §4
HCT-116 [17] = test: Inhibition of Wnt/beta-catenin signaling pathway in human HCT116 cells assessed as downregulation of CMYC protein expression at 5 to 10 uM after 24 to 48 hrs by Western blot analysis; assay type: cell-based; outline: as §2
Mus musculus [18] = test: In vivo inhibition of Wnt/beta-catenin signaling pathway in human HCT116 cells xenografted in BALB/c-nu mouse assessed as downregulation of PLAU mRNA expression at 10 to 20 mg/kg, ip administered 3 times per week measured after 4 weeks by real-time PCR analysis; assay type: functional, organism-based; settings: HCT-116; outline: as §1
Mus musculus [19] = test: In vivo inhibition of Wnt/beta-catenin signaling pathway in human HCT116 cells xenografted in BALB/c-nu mouse assessed as downregulation of CCND1 protein expression at 10 to 20 mg/kg, ip administered 3 times per week measured after 4 weeks by Western blot analysis; assay type: functional, organism-based; settings: HCT-116; outline: as §7
HEK293 [20] = test: Inhibition of Wnt/beta-catenin (unknown origin) signaling pathway expressed in HEK293 cells assessed as inhibition of TCF4 transcriptional activity after 24 hrs by TOPflash reporter gene assay; assay type: cell-based; settings: Homo sapiens; outline: as §5
HCT-116 [21] = test: Cytotoxicity against human HCT116 cells assessed as growth inhibition after 72 hrs by SRB assay; assay type: functional, cell-based; settings: HCT-116, 72 h; outline: as §3
HCT-116 [22] = test: Inhibition of Wnt/beta-catenin signaling pathway in human HCT116 cells assessed as downregulation of CCND1 mRNA expression at 5 to 10 uM after 12 hrs by real-time PCR analysis; assay type: cell-based; outline: as §4
HCT-116 [23] = test: Inhibition of Wnt/beta-catenin signaling pathway in human HCT116 cells assessed as downregulation of MMP7 mRNA expression at 5 to 10 uM after 12 hrs by real-time PCR analysis; assay type: cell-based; outline: as §4
HCT-116 [24] = test: Antitumor activity against human HCT116 cells xenografted in BALB/c-nu mouse assessed as tumor growth inhibition at 20 mg/kg, ip administered 3 times per week for 4 weeks measured every 2 to 3 days during treatment relative to control; assay type: functional; settings: HCT-116, ip, route intraperitoneal, read-out: TGI
Outline: (§8)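 Female BALB/c-nu mice, 4−6 weeks old, acclimated one week, given 2 × 10^6 HCT116 cells sc in the flank. Dosing began near 100 mm3, about day 8; five mice per group. Dose in 0.5% Tween 80 in normal saline, 200 μL ip; controls got vehicle. Tumor volume by caliper = L × W × H/2. Study ended when control tumors averaged ~1300 mm3.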

HCT-116 [25] = test: Inhibition of Wnt/beta-catenin signaling pathway in human HCT116 cells assessed as downregulation of total beta-catenin protein expression at 5 to 10 uM after 24 to 48 hrs by Western blot analysis; assay type: cell-based; outline: as §2
Mus musculus [26] = test: In vivo inhibition of Wnt/beta-catenin signaling pathway in human HCT116 cells xenografted in BALB/c-nu mouse assessed as downregulation of Ki-67 expression at 10 to 20 mg/kg, ip administered 3 times per week measured after 4 weeks by hematoxylin staining-based inverted phase-contrast microscopic analysis; assay type: functional, organism-based; settings: HCT-116
Outline: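 Immunohistochemistry on xenograft tumor sections from ip-dosed mice. Ki-67 detected with anti-Ki67 antibody and an LSAB+ HRP system. Sections counterstained with hematoxylin and photographed under an inverted phase-contrast microscope at 200×.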

Mus musculus [27] = test: In vivo inhibition of Wnt/beta-catenin signaling pathway in human HCT116 cells xenografted in BALB/c-nu mouse assessed as downregulation of CCND1 mRNA expression at 10 to 20 mg/kg, ip administered 3 times per week measured after 4 weeks by real-time PCR analysis; assay type: functional, organism-based; settings: HCT-116; outline: as §1
HCT-116 [28] = test: Inhibition of Wnt/beta-catenin codon 45 deletion mutant signaling pathway human HCT116 cells assessed as inhibition of TCF4 transcriptional activity after 24 hrs by TOPflash reporter gene assay; assay type: cell-based
Outline: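 HCT116 cells seeded at 1.5 × 10^4/well and lipofected after 24 h with 0.1 μg TOPflash (or FOPflash) plus 0.005 μg Renilla; no β-catenin/TCF4 added. Treated 24 h for 24 h. Dual luciferase, Renilla-normalized, relative to vehicle; means ± SD, n = 3, four separate determinations.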

HCT-116 [29] = test: Antitumor activity against human HCT116 cells xenografted in BALB/c-nu mouse assessed as tumor growth inhibition at 10 mg/kg, ip administered 3 times per week for 4 weeks measured every 2 to 3 days during treatment relative to control; assay type: functional; settings: HCT-116, ip, route intraperitoneal, read-out: TGI; outline: as §8
HCT-116 [30] = test: Inhibition of Wnt/beta-catenin signaling pathway in human HCT116 cells assessed as downregulation of AXIN2 mRNA expression at 5 to 10 uM after 12 hrs by real-time PCR analysis; assay type: cell-based; outline: as §4
Mus musculus [31] = test: In vivo inhibition of Wnt/beta-catenin signaling pathway in human HCT116 cells xenografted in BALB/c-nu mouse assessed as downregulation of cyclin D1 expression at 10 to 20 mg/kg, ip administered 3 times per week measured after 4 weeks by hematoxylin staining-based inverted phase-contrast microscopic analysis; assay type: functional, organism-based; settings: HCT-116
HCT-116 [32] = test: Inhibition of Wnt/beta-catenin signaling pathway in human HCT116 cells assessed as downregulation of NKD1 mRNA expression at 5 to 10 uM after 12 hrs by real-time PCR analysis; assay type: cell-based; outline: as §4
Mus musculus [33] = test: Toxicity in BALB/c-nu mouse xenografted with human HCT116 cells assessed as overt toxicity at 10 to 20 mg/kg, ip administered 3 times per week measured for 4 weeks; assay type: organism-based, HCT-116; design: dose 10-20 mg/kg, route intraperitoneal; settings: in vivo, 672 h; outline: as §6
Mus musculus [34] = test: In vivo inhibition of Wnt/beta-catenin signaling pathway in human HCT116 cells xenografted in BALB/c-nu mouse assessed as downregulation of beta-catenin expression at 10 to 20 mg/kg, ip administered 3 times per week measured after 4 weeks by hematoxylin staining-based inverted phase-contrast microscopic analysis; assay type: functional, organism-based; settings: HCT-116

## O=C/C=C/c1ccccc1O [2-HYDROXYCINNAMALDEHYDE]
Mus musculus [1]
  inhibition: Active
HCT-116 [2]
  inhibition: Active
HCT-116 [3]
  Activity: tde
Mus musculus [4]
  inhibition: Active
HCT-116 [5]
  inhibition: Active
HCT-116 [6]
  inhibition: Active
HCT-116 [7]
  Activity: Dose-dependent effect
HEK293 [8]
  inhibition: inactive
Mus musculus [9]
  Activity: Non-toxic
HCT-116 [10]
  inhibition: Active
HCT-116 [11]
  IC50: 6.62 µM
Mus musculus [12]
  inhibition: Active
HCT-116 [13]
  IC50: 8.14 µM
Mus musculus [14]
  inhibition: Active
Mus musculus [15]
  inhibition: Active
HCT-116 [16]
  inhibition: Active
HCT-116 [17]
  inhibition: Active
Mus musculus [18]
  inhibition: Active
Mus musculus [19]
  inhibition: Active
HEK293 [20]
  inhibition: Dose-dependent effect
HCT-116 [21]
  IC50: 6.17 µM
HCT-116 [22]
  inhibition: Active
HCT-116 [23]
  inhibition: Active
HCT-116 [24]
  inhibition in vivo at 20 mg/kg: 69%
HCT-116 [25]
  inhibition: Active
Mus musculus [26]
  inhibition: Active
Mus musculus [27]
  inhibition: Active
HCT-116 [28]
  inhibition: Dose-dependent effect
HCT-116 [29]
  inhibition in vivo at 10 mg/kg: 52%
HCT-116 [30]
  inhibition: Active
Mus musculus [31]
  inhibition: Active
HCT-116 [32]
  inhibition: Active
Mus musculus [33]
  Activity: Non-toxic
Mus musculus [34]
  inhibition: Active
